Data set [1] concerns Escherichia coli. Briefly: Observed diffusion coefficient in organic solvent for Escherichia coli. It is filed as ADME, organism-based. More on the design: unit not given here. The essentials:
(§1)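 Partition coefficient by Taylor-Aris diffusion in the same cells as the screen. Cells from a liquid-nitrogen ampule were put in 25 mL 1/4 Ringer's solution; 15 mL of this was diluted with a further 24 mL 1/4 Ringer's. Water bath held at 298.15 K. Carrier pumped at least 10 min or to stable baseline before first injection. Retention time and half-height peak width taken from dispersion curve. At least two replicates per solute.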

Data set [2] deals with Escherichia coli. Briefly: Normal diffusion coefficient in water for Escherichia coli. Also on record: unit not given here. It is filed as ADME, organism-based. The essentials: as §1
For data set [3], the system named is Escherichia coli. Briefly: Potency against Escherichia coli was determined microcalorimetrically at the dose of 2.619 uMol/L. It is filed as functional, organism-based.
The nature of data set [4]: Partition coefficient was obtained using Taylor-Aris diffusion process. The class given is ADME. Particulars: E. coli cells. In short, it runs like this:
as §1

Structures are written as SMILES.

`O=C(NNC(=O)c1ccc(Br)cc1)c1ccccc1`: in the data set with Escherichia coli [1], the Dobs is on record as 11.9. Further, the DW with Escherichia coli [2] is listed as 13.47. The same compound came in with a Log D50 with Escherichia coli [3] of 2.73. The compound further yielded a logP in data set [4] of -0.879.
On the same counts, the results for `CCCCCc1ccc(C(=O)NNC(=O)c2ccccc2)cc1` are 17.3, 21.15, 3.05 and -0.652.
For the compound `COc1ccc(C(=O)NNC(=O)c2ccccc2)cc1`, the Dobs with Escherichia coli [1] was 8.98. This compound showed a DW with Escherichia coli [2] of 9.86. Moreover, the Log D50 with Escherichia coli [3] was 2.6. Besides, the logP in data set [4] was -1.
Compound `O=C(NNC(=O)c1ccc([N+](=O)[O-])cc1)c1ccccc1` returned a Dobs with Escherichia coli [1] of 10.15. In the data set with Escherichia coli [2], this compound displayed a DW of 10.879. Further, in the data set on Escherichia coli [3], the Log D50 was determined as 2.38. Also, the logP in data set [4] was -1.14.
In turn, `CC(C)(C)c1ccc(C(=O)NNC(=O)c2ccccc2)cc1` yielded a Dobs in the data set with Escherichia coli [1] of 15.1. For the same compound, the DW in the data set with Escherichia coli [2] is 17.5. In the data set with Escherichia coli [3], this compound gave a Log D50 of 3.21. In data set [4], this compound gave a logP of -0.799.
`O=C(NNC(=O)c1ccccc1)c1ccccc1` gave a Dobs in the data set on Escherichia coli [1] of 9.2. In the data set with Escherichia coli [2], this compound had a DW of 9.94. In the data set on Escherichia coli [3], this compound returned a Log D50 of 2.28. Moreover, in data set [4], the logP was -1.09.
In the data set with Escherichia coli [1], `O=C(NNC(=O)c1ccc(-c2ccccc2)cc1)c1ccccc1` gave a Dobs of 14.6. The same compound gave a DW with Escherichia coli [2] of 16.98. This compound displayed a Log D50 in the data set with Escherichia coli [3] of 3.24. The compound also gave a logP in data set [4] of -0.787.
In the same order, the values of `Cc1ccc(C(=O)NNC(=O)c2ccccc2)cc1` are 11.02, 12.24, 2.54 and -0.956.

These data come from ChEMBL document CHEMBL1133012, “QSAR based on biological microcalorimetry” (J Med Chem, 2000).
